Results pooled from the literature.
Each line is one published result; the experiments were not run side by side. In brackets after ≈: the same amount, converted by molar mass.
Technique: broth dilution

With `O=C(Nc1cccc(Cl)c1)c1ccc(COC(Cn2ccnc2)c2ccc(Cl)cc2Cl)cc1` (centres unmarked) the MIC80 was 0.06 µg/mL (≈ 0.12 µM) (Lodderomyces parapsilosis; microbial growth).
The MIC of `OC(Cn1cncn1)(Cn1cncn1)c1ccc(F)cc1F` is reported as 10 µg/mL (≈ 32.7 µM) (Aspergillus niger; microbial growth).
`O=C(Nc1cccc(F)c1)c1ccc(COC(Cn2ccnc2)c2ccc(Cl)cc2Cl)cc1` (centres unmarked) has an MIC80 of 0.125 µg/mL (≈ 0.258 µM) (Lodderomyces parapsilosis; microbial growth).
`O=C(O[C@@H]1O[C@@H]2COC(=O)c3cc(O)c(O)c(O)c3-c3c(cc(O)c(O)c3O)C(=O)O[C@H]([C@H]1O)[C@@H]2O)c1cc(O)c(O)c(O)c1` gave an MIC of 200 µg/mL (≈ 315 µM) (Streptococcus sobrinus; microbial growth; 24 h).
The MIC of `C/C(=N\C(=S)/N=C(\C)c1c(O)c2ccccc2oc1=O)c1c(O)c2ccccc2oc1=O` is reported as 3.9 µg/mL (≈ 8.7 µM) (Aspergillus niger; microbial growth; 48 h).
For `C[C@@H]1O[C@@H](OC[C@H]2O[C@@H](Oc3c(-c4ccc(O)c(O)c4)oc4cc(O)cc(O)c4c3=O)[C@H](O)[C@@H](O)[C@@H]2O)[C@H](O)[C@H](O)[C@H]1O`, the MIC was 200 µg/mL (≈ 328 µM) (Streptococcus sobrinus; microbial growth; 24 h).
The MIC80 of `O=C(Nc1ccc(C(F)(F)F)cc1)c1ccc(COC(Cn2ccnc2)c2ccc(Cl)cc2Cl)cc1` (centres unmarked) is reported as 0.06 µg/mL (≈ 0.112 µM) (Lodderomyces parapsilosis; microbial growth).
The MIC of `C/C(=N\C(=N)/N=C(\C)c1c(O)c2ccccc2oc1=O)c1c(O)c2ccccc2oc1=O` is reported as 62.5 µg/mL (≈ 145 µM) (Aspergillus niger; microbial growth; 48 h).
With `O=C1OC[C@H]2OC(O)[C@H](O)[C@@H](O)[C@@H]2OC(=O)c2cc(O)c(O)c(O)c2-c2c(O)c(O)c3oc(=O)c4c(c(O)c(O)c5oc(=O)c2c3c54)-c2c1cc(O)c(O)c2O` (mixture of isomers) the MBC was 200 µg/mL (Streptococcus sobrinus; microbial killing).
`C/C(=N\C1CCCCC1/N=C(\C)c1c(O)c2ccccc2oc1=O)c1c(O)c2ccccc2oc1=O` (centres unmarked) has an MIC of 15.6 µg/mL (≈ 32.1 µM) (Aspergillus niger; microbial growth; 48 h).
`CO/N=C(\C(=O)N[C@@H]1C(=O)N2C(C(=O)O)=C(CSc3nc(=O)c(=O)[nH]n3C)CS[C@H]12)c1csc(N)n1` has an MIC of 0.008 µg/mL (≈ 0.0144 µM) (Neisseria gonorrhoeae; microbial growth; ATCC49226).
With `COc1ccc(NC(=O)c2ccc(COC(Cn3ccnc3)c3ccc(Cl)cc3Cl)cc2)cc1` (centres unmarked) the MIC80 was 0.125 µg/mL (≈ 0.252 µM) (Lodderomyces parapsilosis; microbial growth).
`COc1cc(C=O)ccc1OC1=C(Cl)C(=O)c2ccccc2C1=O` gave an MIC of 12 µg/mL (≈ 35 µM) (Aspergillus niger; microbial growth).
`O=C(Nc1ccc(F)cc1)c1ccc(COC(Cn2ccnc2)c2ccc(Cl)cc2Cl)cc1` (centres unmarked) has an MIC80 of 0.125 µg/mL (≈ 0.258 µM) (Lodderomyces parapsilosis; microbial growth).
For `O=C1O[C@H]2[C@@H]3OC(=O)c4cc(O)c(O)c(O)c4-c4c(O)c(O)c5oc(=O)c6c(c(O)c(O)c7oc(=O)c4c5c76)-c4c(cc(O)c(O)c4O)C(=O)OC[C@H]3OC(O)[C@@H]2OC(=O)c2cc(O)c(O)c(O)c2-c2c1cc(O)c(O)c2O` (mixture of isomers), the MIC was 100 µg/mL (Streptococcus sobrinus; microbial growth; 24 h).
The MIC of `C/C(=N\c1nc(N)nc(/N=C(\C)c2c(O)c3ccccc3oc2=O)n1)c1c(O)c2ccccc2oc1=O` is reported as 31.2 µg/mL (≈ 62.7 µM) (Aspergillus niger; microbial growth; 48 h).
`O=c1oc2c(O)c(O)cc3c(=O)oc4c(O)c(O)cc1c4c23` has an MIC of 100 µg/mL (≈ 331 µM) (Streptococcus sobrinus; microbial growth; 24 h).
`O=C(Nc1ccc(Br)cc1)c1ccc(COC(Cn2ccnc2)c2ccc(Cl)cc2Cl)cc1` (centres unmarked) gave an MIC80 of 0.125 µg/mL (≈ 0.229 µM) (Lodderomyces parapsilosis; microbial growth).
`Oc1cc(O)c2c(c1)O[C@H](c1cc(O)c(O)c(O)c1)[C@@H](O)C2` gave an MBC of 400 µg/mL (≈ 1310 µM) (Streptococcus sobrinus; microbial killing).
`C/C(=N\C(=O)/N=C(\C)c1c(O)c2ccccc2oc1=O)c1c(O)c2ccccc2oc1=O` has an MIC of 125 µg/mL (≈ 289 µM) (Aspergillus niger; microbial growth; 48 h).
